Published values of several laboratories.
Each line is one published result; the experiments were not run side by side.
Cell line: PC-3
Effect on: cell growth or viability

Compound	test	conditions	inhibition [%]
COc1ccc(C(=O)/C=C/c2cccc3ccccc23)cc1S(N)(=O)=O	SRB	10 µM	87
COC(=O)c1cccc(NC(=O)C2CCCN(C(=O)c3cc(C(F)(F)F)cc(C(F)(F)F)c3)C2)c1 (stereo not drawn)	WST-1	100 µM	0
COc1ccc(C(=O)/C=C/c2ccccc2Br)cc1S(N)(=O)=O	SRB	10 µM	79
O=C(Nc1cccc(Cc2ccccc2)c1)C1CCCN(C(=O)c2cccc(-c3ccco3)c2)C1 (stereo not drawn)	WST-1	100 µM	0
COc1ccc(C(=O)/C=C/c2cccc(Cl)c2Cl)cc1S(N)(=O)=O	SRB	10 µM	95
COc1cccc(NC(=O)CN2C(=O)/C(=C/c3cccs3)SC2=S)c1	MTT	10 µM	7.28
O=C(Nc1cccc(S(=O)(=O)N2CCCC2)c1)C1CCCN(C(=O)c2cc(C(F)(F)F)cc(C(F)(F)F)c2)C1 (stereo not drawn)	WST-1	100 µM	0
O=C(CN1C(=O)/C(=C/c2ccc(F)cc2)SC1=S)Nc1ccccc1	MTT	10 µM	27.7
Cn1cnnc1-c1cccc(NC(=O)C2CCCN(C(=O)c3cc(C(F)(F)F)cc(C(F)(F)F)c3)C2)c1 (stereo not drawn)	WST-1	100 µM	0
O=C(CN1C(=O)/C(=C/c2cccc(F)c2)SC1=S)Nc1ccccc1	MTT	10 µM	18.9
COc1ccc(C(=O)/C=C/c2cccc(Cl)c2)cc1S(N)(=O)=O	SRB	10 µM	68
O=C(CN1C(=O)/C(=C/c2ccncc2)SC1=S)Nc1ccccc1	MTT	10 µM	5.33
COc1ccc(C(=O)/C=C/c2cccnc2)cc1S(N)(=O)=O	SRB	10 µM	22
COc1ccc(/C=C2\SC(=S)N(CC(=O)Nc3ccccc3)C2=O)cc1	MTT	10 µM	25
COc1cc(CNC(=O)C[C@H](C)CCC=C(C)C)ccc1OCc1cn(-c2ccc(Cl)cc2)nn1	SRB	10 µM	28
